From ChEMBL document CHEMBL1128192, “Differences in backbone structure between angiotensin II agonists and type I antagonists” (J Med Chem, 1995)
Where a SMILES comes first, the peptide text is derived from it. [ ]: non-standard residue; d: D form. Nva(5-OH) = N[C@@H](CCCO)C(=O)O; Aib = CC(C)(N)C(=O)O; Sar = CNCC(=O)O

Experiments:
[1] = target: Angiotensin II receptor (Rattus norvegicus) (UniProt P29089+P25095+P35351); assay: Agonist activity at Angiotensin II receptor; format: functional
Outline: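 Uteri from female virgin Sprague–Dawley rats (150–200 g) given 25 μg diethylstilbestrol im 24 h before sacrifice. Horns were cleaned and bathed in DeJalons solution. Contractions were recorded with noncumulative dosing, with washout at peak response and 10 min rest between challenges. Activity is relative to human ANGII as standard, as the mean of at least three tissues.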

[2] = target: T1, Angiotensin II receptor (AT-1) type-1 (Rattus norvegicus, UniProt P29089+P25095); assay: Antagonist activity against Angiotensin II receptor type 1 as pA2; format: functional
T1 sequence (P29089 whole entry): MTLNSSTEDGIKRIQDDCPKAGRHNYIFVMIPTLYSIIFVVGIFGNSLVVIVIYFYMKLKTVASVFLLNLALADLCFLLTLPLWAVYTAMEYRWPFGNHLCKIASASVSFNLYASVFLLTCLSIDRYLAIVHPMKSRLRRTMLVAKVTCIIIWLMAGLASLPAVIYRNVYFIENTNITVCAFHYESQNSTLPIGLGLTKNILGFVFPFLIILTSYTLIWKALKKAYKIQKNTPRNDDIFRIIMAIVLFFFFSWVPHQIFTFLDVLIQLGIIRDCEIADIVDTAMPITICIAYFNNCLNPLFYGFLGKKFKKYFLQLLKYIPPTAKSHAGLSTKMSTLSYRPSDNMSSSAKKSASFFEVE
T1 sequence (P25095 whole entry): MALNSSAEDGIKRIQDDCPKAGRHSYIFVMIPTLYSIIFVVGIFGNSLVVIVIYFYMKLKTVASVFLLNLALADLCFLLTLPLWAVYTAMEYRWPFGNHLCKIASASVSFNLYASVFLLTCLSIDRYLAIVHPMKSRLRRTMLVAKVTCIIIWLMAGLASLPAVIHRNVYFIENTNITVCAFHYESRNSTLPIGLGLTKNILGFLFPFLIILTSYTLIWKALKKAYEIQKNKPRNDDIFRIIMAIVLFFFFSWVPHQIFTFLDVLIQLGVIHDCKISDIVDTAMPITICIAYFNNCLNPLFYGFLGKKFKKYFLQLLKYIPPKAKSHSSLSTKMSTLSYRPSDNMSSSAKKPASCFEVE
Outline: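 Isolated uterus from diethylstilbestrol-primed (25 μg im, 24 h) female virgin Sprague–Dawley rats, in DeJalons solution. An ANGII noncumulative dose-response curve was first set up in each tissue. Antagonist was added 2 min before ANGII, with EC50 reproducibility checked before and after. pA2 is the −log antagonist concentration that cuts the ED50 ANGII response to that of an ED50/2 dose, as the mean of ≥3 tissues.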

Chain of Angiotensin II receptor (Rattus norvegicus) (P35351 whole entry, looked up, one chain of several): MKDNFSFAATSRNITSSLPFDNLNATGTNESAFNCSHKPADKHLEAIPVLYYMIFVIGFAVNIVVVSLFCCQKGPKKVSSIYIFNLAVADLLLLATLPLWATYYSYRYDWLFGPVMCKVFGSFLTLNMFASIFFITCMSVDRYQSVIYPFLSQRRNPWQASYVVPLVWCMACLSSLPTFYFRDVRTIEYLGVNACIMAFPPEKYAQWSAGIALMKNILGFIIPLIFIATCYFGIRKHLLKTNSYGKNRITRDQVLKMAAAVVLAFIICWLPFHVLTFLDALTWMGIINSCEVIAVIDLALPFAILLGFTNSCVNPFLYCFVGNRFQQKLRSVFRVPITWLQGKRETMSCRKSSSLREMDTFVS

Row | Compound | Agonist activity [1] | pA2 [2]
1 | CC[C@H](C)[C@H](NC(=O)[C@H](Cc1ccc(O)cc1)NC(=O)[C@@H](NC(=O)[C@H](CCCN=C(N)N)NC(=O)[C@@H](N)CC(=O)O)C(C)C)C(=O)N[C@@H](Cc1c[nH]cn1)C(=O)N1CCC[C@H]1C(=O)N[C@@H](CCOC)C(=O)O | < 0.1% | 7.5
2 | CC[C@H](C)[C@H](NC(=O)[C@H](Cc1ccc(O)cc1)NC(=O)[C@@H](NC(=O)[C@@H](N)CCCN=C(N)N)C(C)C)C(=O)N[C@@H](Cc1c[nH]cn1)C(=O)N1CCC[C@H]1C(=O)N[C@@H](CCOC)C(=O)O | < 0.1% | < 6
3 | CC[C@H](C)[C@H](NC(=O)[C@H](CCCO)NC(=O)[C@@H](NC(=O)[C@H](CCCN=C(N)N)NC(=O)C(C)(C)N)C(C)C)C(=O)N[C@@H](Cc1c[nH]cn1)C(=O)N1CCC[C@H]1C(=O)N[C@@H](Cc1ccccc1)C(=O)O (H-[Aib]RV[Nva(5-OH)]IHPF-OH) |  | < 6
4 | CC[C@H](C)[C@H](NC(=O)[C@@H]1CCCN1C(=O)[C@H](Cc1c[nH]cn1)NC(=O)[C@@H](NC(=O)[C@H](CCCO)NC(=O)[C@@H](NC(=O)[C@H](CCCN=C(N)N)NC(=O)C(C)(C)N)C(C)C)[C@@H](C)CC)C(=O)O (H-[Aib]RV[Nva(5-OH)]IHPI-OH) |  | 6.2
5 | CC[C@H](C)[C@H](NC(=O)[C@H](CCCO)NC(=O)[C@@H](NC(=O)[C@H](CCCN=C(N)N)NC(=O)CNC)C(C)C)C(=O)N[C@@H](Cc1c[nH]cn1)C(=O)N1CCC[C@H]1C(=O)N[C@@H](Cc1ccccc1)C(=O)O (H-[Sar]RV[Nva(5-OH)]IHPF-OH) |  | < 6
6 | CC[C@H](C)[C@H](NC(=O)[C@@H]1CCCN1C(=O)[C@H](Cc1c[nH]cn1)NC(=O)[C@@H](NC(=O)[C@H](CCCO)NC(=O)[C@@H](NC(=O)[C@H](CCCN=C(N)N)NC(=O)CNC)C(C)C)[C@@H](C)CC)C(=O)O (H-[Sar]RV[Nva(5-OH)]IHPI-OH) |  | < 5
7 | CC[C@H](C)[C@H](NC(=O)C(Cc1ccc(C(=O)O)cc1)NC(=O)[C@@H](NC(=O)[C@H](CCCN=C(N)N)NC(=O)CNC)C(C)C)C(=O)N[C@@H](Cc1c[nH]cn1)C(=O)N1CCC[C@H]1C(=O)N[C@@H](Cc1ccccc1)C(=O)O (mixture of isomers) |  | < 5
8 | CC[C@H](C)[C@H](NC(=O)C(Cc1ccc(C(F)(F)F)cc1)NC(=O)[C@@H](NC(=O)[C@H](CCCN=C(N)N)NC(=O)CNC)C(C)C)C(=O)N[C@@H](Cc1c[nH]cn1)C(=O)N1CCC[C@H]1C(=O)N[C@@H](Cc1ccccc1)C(=O)O (mixture of isomers) |  | < 5
9 | CC[C@H](C)[C@H](NC(=O)[C@H](Cc1ccc(O)cc1)NC(=O)[C@@H](NC(=O)[C@H](CCCN=C(N)N)NC(=O)CNC)C(C)C)C(=O)N[C@@H](Cc1c[nH]cn1)C(=O)N1CCC[C@H]1C(=O)N[C@@H](CCOC)C(=O)O (stereo in doubt; form 1) | < 0.1% | 7.6
